Assay outcomes as filed in PubChem BioAssay.
Lmaj promast: inhibitors of Leishmania major promastigote growth; Leishmania major promastigotes, resazurin fluorescence viability; inhibition, % at 10 µM; hit rate 9% among 200,000; AID 1063; in the data active means inhibition above about 50%;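 further: promastigotes grown with compound for 44 hours at 28 °C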
PTEN del growth: growth suppressors of cells with PTEN tumor suppressor deletion; HCT116 PTEN-null viability, CellTiter-Glo, 60 h; active compounds read low; viability, % at 10 µM; hit rate 1.2% among 140,000; AID 827;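 active means viability at or below a set limit, 4 SD under the median of all tested compounds, cut at about 3.7% in these data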;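 further: PTEN knockout HCT116 line with beta catenin targeted HCT116 as companion control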
HCT116 bCat-KO: beta-catenin-lacking colon tumor cell growth suppression; hit rate 1.5% among 140,000; HCT116 beta-catenin knockout viability, CellTiter-Glo, 60 h; active compounds read low; viability, % at 10 µM; AID 818;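 active means viability at or under a set limit, the compound median less 4 SD, cut at about 6% in these data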
Autophagy mod: alters autophagy in cells. AID 463193. calls only at 10 µM (by protocol). MEF GFP-LC3 puncta imaging; test concentration mostly 10 µM. hit rate 0.98% among 190,000;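 active means percentage of spot-positive cells more than 3 SD above its plate mean, without a fluorescence outlier flag or 80% toxicity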
Dynein transport: dynein cargo transport inhibition. AID 1381. 3617.4 mouse cells, GR-EGFP nuclear translocation imaging; test concentration mostly 20 µM; stimulated with dexamethasone, 1 µM; active compounds read low. z-score, hits read low. hit rate 0.47% among 220,000;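 active means plate z-score of nuclear minus cytoplasmic receptor signal below a set negative limit, without overly bright fluorescence or cell loss, cut at about -3.5 in these data, passing the limit was not always enough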;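 further: z-score of nuclear minus cytoplasmic ring GR-EGFP intensity difference per well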
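medium = tetracycline-free induction medium containing charcoal-stripped FBS | also added = 1.0 µM final dexamethasone stimulus | schedule = 48 h induction, 1 h compound, 30 min dex at 37 °C | technique = fixed, Hoechst-stained cells imaged at 10x for EGFP | measure = GR-EGFP nuclear translocation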
A number is an active result; - = inactive; . = not tested or not shown; + = active, no number. The list is not random: actives were taken first. Their share in the collection is about 9.2%.

SMILES	Lmaj promast	PTEN del growth	HCT116 bCat-KO	Autophagy mod	Dynein transport
Cc1c(C(=O)Nc2ccc(Cl)cc2)c2ccccn2c1C(=O)c1ccc(F)cc1	-	-	-	+	-
CC(Nc1nc(-c2ccccc2O)nc2ccccc12)c1ccccc1 (stereo not given)	.	.	.	.	-
O=C(c1cccc2ccccc12)N1CCC(N2CCN(c3ccccc3)CC2)CC1	95.1	-	-	-	-
Cc1ccc(-c2csc(NC(=O)c3ccc(S(=O)(=O)N4CCc5ccccc54)cc3)n2)cc1	100	-	-	-	-
O=C(CCN1CCOCC1)c1ccc(Cl)cc1	71.7	.	.	-	-
O=C(NC(=S)N(CCc1ccccc1)CCc1ccccc1)c1ccco1	94.7	-	-	-	-
Cc1ccc(C(C)C)c(OCC(=O)Nc2ccc3c(c2)nc(CN2CCCC2)n3C)c1	-	2.5	3.4	-	-
O=C(NC1CCCCC1)C(c1cccs1)N(C(=O)Cc1c[nH]c2ccccc12)c1ccc(F)cc1 (stereo not given)	75	-	-	-	-
C=CCn1c(SCC(=O)NCc2ccc3c(c2)OCO3)nnc1C1CCCCC1	-	-	-	-	-
COc1ccc(OC)c(C2=Nn3c(nnc3-c3cc(OC)c(OC)c(OC)c3)SC2)c1	-	-	-	-	-
CN(Cc1ccccc1)C(=O)N1CCOCC1	.	.	.	.	-
OCCN1CCN(CCOc2ccccc2-c2ccccc2)CC1	-	-	-	-	-
O=C(CCCCN1CCCCC1)c1ccc2c(c1)Cc1ccccc1-2	99.8	.	.	-	-
OCCSc1nc(-c2ccccc2)nc2ccc(F)cc12	-	.	.	-	-
CC(C)(C)N(NC(=O)Nc1ccc(Cl)c(Cl)c1)C(=O)c1ccccc1	-	3.4	-	-	-
Cc1cc(C)cc(NC(=O)CC23CC4CC(C2)CC(n2nnc(C)n2)(C4)C3)c1	-	-	-	-	-
CN1C(=S)SC(/[N+]([O-])=C/c2c(F)cccc2Cl)C1(C)C (stereo not given)	.	.	.	.	-
CC(=O)N1N=C(c2ccccc2O)OC1(C)CC(=O)Nc1ccccc1 (stereo not given)	60.3	-	-	-	-
CCC(C)(C)n1nnnc1C(c1cc2ccc(OC)cc2[nH]c1=O)N1CCN(C2CCCCC2)CC1 (stereo not given)	-	-	-	-	-
Cn1c(SCC(=O)NCc2ccc(F)cc2)nc2c([nH]c3ccccc32)c1=O	-	.	.	-	-
Cc1cccc(C)c1N1CCN(c2ccc3nnc(C(F)(F)F)n3n2)CC1	59.8	-	-	-	-
COc1cc(/C=N/NC(=O)C(N)=O)ccc1OCC(=O)N1C(C)CCCC1C (stereo not given)	-	.	.	-	-
CC(C)N1C(=O)/C(=C\c2nc3ccccc3c(=O)[nH]2)c2ccccc21	100	-	-	-	-
S=C(Nc1ccccc1)N1CCN(C2CCCCC2)CC1	88	-	-	-	-
Cc1ccccc1NC(=S)NC1(C)CCS(=O)(=O)C1 (stereo not given)	54	-	-	-	-
SMILES	Lmaj promast	PTEN del growth	HCT116 bCat-KO	Autophagy mod	Dynein transport
Cc1noc(C)c1COC(=O)CCN1c2ccccc2Sc2ccccc21	-	-	-	-	-
O=C(CNC(=S)N(Cc1ccccc1)Cc1cccnc1)NC1CCCCC1	-	-	-	-	-
CCCCNC(=S)Nc1ccc2nc3n(c(=O)c2c1)CCCCC3	51	-	-	-	-
CN(C)CCCNS(=O)(=O)c1ccc(Oc2ncc(C(F)(F)F)cc2Cl)cc1	95	-	-	-	-
COc1ccc(-c2cc(-c3nnc(COC(=O)c4ccc(O)cc4)o3)c3ccccc3n2)cc1OC	59	.	.	-	-
CCCCN(CC)Cc1ccc(CNC(=O)Nc2ccc(OCC)cc2)o1	99	-	-	-	-
CCOc1ccc(-n2c(=S)sc3c(=O)[nH]c(SCC(=O)C(C)(C)C)nc32)cc1	-	.	.	-	-
COc1ccc(C(=O)COc2ccc(F)cc2)c(O)c1C	-	.	.	-	-
O=C(COC(=O)C1CC2C=CC1C2)Nc1cccc(S(=O)(=O)N2CCOCC2)c1 (stereo not given)	.	.	.	.	-
COc1ccccc1N1CCN(S(=O)(=O)c2cccs2)CC1	54.0	-	-	-	-
CCOC(=O)C1CCCN(C(=O)c2cc3c(C)nc4ccccc4c3o2)C1 (stereo not given)	76.6	-	-	-	-
Cn1nnnc1SCC(=O)Nc1ccccc1C(=O)NCc1ccccc1	-	-	-	-	-
CCC(C)Nc1nnnc2c1sc1nc3c(cc12)COC(C)(C)C3 (stereo not given)	50.1	.	.	-	-
CCOC(=O)CSC1=C(C#N)C(c2ccc(Cl)cc2)CC(=O)N1 (stereo not given)	-	-	-	-	-
CCOc1ccc(CN2CCN(CCCn3cccn3)CC2CCO)cc1 (stereo not given)	92.4	.	.	-	-
C=CCNCCOCCOc1ccc(C)cc1Br	99	-	-	-	-
CCc1cc2c(SCC(=O)NC(=O)c3cccn3C)ncnc2s1	-	.	.	-	-
O=C(Nc1nnc(C2CC2)s1)C1CCCCN1S(=O)(=O)c1ccccc1 (stereo not given)	-	.	.	-	-
Cc1cccc(/C=N\Nc2nnc(-c3ccccc3)c(=O)[nH]2)c1	68	-	-	-	-
C=CCSc1nnc2nc3[nH]c4c(C)cccc4c3nn12	72	-	-	-	-
CN(C)C(=O)C(CCN1CCC(O)(c2ccc(Cl)cc2)CC1)(c1ccccc1)c1ccccc1	97.2	-	-	+	-
CC1=NN(C(N)=S)C(=O)C1N=Nc1cccc(C)c1 (stereo not given)	.	.	.	.	-
O=C(c1ccccc1C(=O)N1CCN(c2ccccc2F)CC1)N1CCN(c2ccccc2F)CC1	-	-	-	-	-
CN1CCN(c2nc(N3CCN(CCO)CC3)nc3ccccc23)CC1	100	-	-	-	-
Cc1noc(C)c1S(=O)(=O)N1CCC(C(=O)NCCC2=CCCCC2)CC1	99.8	-	-	-	-
SMILES	Lmaj promast	PTEN del growth	HCT116 bCat-KO	Autophagy mod	Dynein transport
NS(=O)(=O)c1ccc(NC2=CC(c3ccc([N+](=O)[O-])cc3)N(c3ccc(S(N)(=O)=O)cc3)C2=O)cc1 (stereo not given)	.	.	.	.	-
O=C(CSc1ccccc1)Nc1nnc(COc2ccc(Cl)cc2)s1	-	-	-	-	-
COCCCNS(=O)(=O)c1ccc(C)cc1	-	.	.	-	-
FC(F)(F)c1cccnc1-n1cncn1	.	.	.	.	-
O=C(c1nc2ccccn2c1CNCCCn1nnc2ccccc21)N1CCOCC1	-	.	.	-	-
Clc1cccc(OCCN2CCNCC2)c1	100.2	-	-	-	-
CCc1ccc(C2=NN(CCC(=O)NC(C)CCc3ccccc3)C(=O)CC2)cc1 (stereo not given)	94.7	.	.	-	-
CCCCNS(=O)(=O)c1ccc2nc(-c3cccnc3)cc(C(=O)NCCCOCC)c2c1	-	.	.	-	-
